We go through three molecules from publication PMC8173612 (ACS Omega, 2021).

The conditions of data set [1]: in deionized water, cyclohexane, petroleum ether, and hexane; cited from earlier work.
A short description of data set [2]: Solubility screening of selected solvents. It is filed as physicochemical. Put shortly:
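Solvent screen in 2-propanol, tetrahydrofuran, cyclohexane and toluene. Solubility of each test compound was determined in each neat solvent at room temperature and at 0 °C. Values are reported in mg/mL.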

Setting [3] is: solvent cyclohexane, RT (25-30 °C).
Where [4] appears, read: tetrahydrofuran, 0 °C, organic solvent or mixture, thermodynamic from solid.
Setting [5] is: tetrahydrofuran, organic solvent or mixture, thermodynamic from solid.
The mark [6] stands for this setting: toluene, 0 °C, organic solvent or mixture, thermodynamic from solid.
Setting [7] is: toluene, organic solvent or mixture, thermodynamic from solid.
The mark [8] stands for this setting: solvent 2-propanol, RT (25-30 °C).

Structures are written as SMILES. Converted amounts (≈) assume the structure as drawn. Where two headings read alike, the source gives them in different places.

Broadly, the solubility is the concentration that dissolves in the medium under given conditions.

Regarding `O=P(c1ccccc1)(c1ccccc1)c1ccccc1` [TPPO, Triphenylphosphine oxide], the solubility result in data set [1] was “almost insoluble”; in data set [2] (2-propanol, 0 °C, organic solvent or mixture, thermodynamic from solid) it was 25.4 mg/mL (≈ 91.3 mM); in data set [2] (2-propanol, organic solvent or mixture, thermodynamic from solid), 46.5 mg/mL (≈ 167 mM); in data set [2] (solvent cyclohexane, 0 °C), “insoluble”; in data set [2] (setting [3]), “insoluble”; in data set [2] (setting [4]), 105 mg/mL (≈ 377 mM). The solubility in data set [2] (setting [5]) is 170 mg/mL (≈ 610 mM); in data set [2] (setting [6]), 42.9 mg/mL (≈ 154 mM); in data set [2] (setting [7]), 44.3 mg/mL (≈ 159 mM).

Consider `CC(C)OC(=O)NNC(=O)OC(C)C.O=P(c1ccccc1)(c1ccccc1)c1ccccc1` [TPPO-H2DIAD, triphenylphosphine oxide-1,2-isopropylhydrazine dicarboxylate], for which the solubility in data set [2] (solvent 2-propanol, 0 °C) was 13.3 mg/mL; in data set [2] (setting [8]), 60.4 mg/mL; in data set [2] (solvent cyclohexane, 0 °C), “insoluble”; in data set [2] (setting [3]), “insoluble”; in data set [2] (solvent tetrahydrofuran, 0 °C), 61.0 mg/mL; in data set [2] (solvent tetrahydrofuran, RT (25-30 °C)) it was 157.5 mg/mL. This molecule displayed a solubility in data set [2] (solvent toluene, RT (25-30 °C)) of 23.2 mg/mL.

As to `CC(C)(C)OC(=O)N1C[C@@H](F)C[C@H]1CON1C(=O)c2ccccc2C1=O` [compound-6, tert-Butyl (2S,4S)-2-{[(1,3-Dioxo-1,3-dihydro-2H-isoindol-2-yl)oxy]methyl}-4-fluoro-pyrrolidine-1-carboxylate], the solubility entry in data set [2] (solvent 2-propanol, 0 °C) was “insoluble”; in data set [2] (setting [8]) it was “insoluble”; in data set [2] (solvent cyclohexane, 0 °C), “insoluble”; in data set [2] (setting [3]) it was “insoluble”; in data set [2] (setting [4]), 101 mg/mL (≈ 277 mM); in data set [2] (setting [5]), 124 mg/mL (≈ 342 mM). In addition, the solubility stood at 42.1 mg/mL (≈ 116 mM) in data set [2] (setting [6]) and 46.7 mg/mL (≈ 128 mM) in data set [2] (setting [7]).
